Laboratory results: ChEMBL document CHEMBL3758101, “Synthesis and biological evaluation of fluorinated 1,5-diarylpyrrole-3-alkoxyethyl ether derivatives as selective COX-2 inhibitors endowed with anti-inflammatory activity” (Eur J Med Chem, 2016)
Activity calls are given as the source filed them.

How the values were obtained:
[1] = test system: Mus musculus; assay: Antinociceptive activity in po dosed CD1 albino mouse model of acetic acid-induced visceral pain assessed as number of writhes pretreated for 30 to 60 mins before acetic acid challenge measured after 5 mins; assay type: functional, organism-based
[2] = test system: Rattus norvegicus; assay: Antihyperalgesic activity in Sprague-Dawley rat model of carrageenan-induced inflammatory pain assessed as paw pressure threshold at 3 mg/kg, po administered 2 hrs post carrageenan challenge measured after 30 mins by paw pressure test (reference value: 34.1 +/- 2.3 g)
[3] = test system: Rattus norvegicus; assay: Antihyperalgesic effect in Sprague-Dawley rat model of monosodium iodoacetate-induced osteoarthritis assessed as withdrawal threshold at 3 mg/kg, ip administered 14 days post MIA challenge measured after 60 mins by paw pressure test (reference value: 36.1 +/- 3.5 g); assay type: functional
Method in brief: (§1)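 Male Sprague–Dawley rats (200–250 g). MIA (2 mg/25 µL) was injected into the left tibiotarsal joint on day 0 under 2% isoflurane; controls received 25 µL saline. On day 14 compound or vehicle was given at time 0. Paw pressure threshold (g) was read with an analgesimeter using a blunt conical probe on the dorsal paw at 30, 60, 90 and 120 min. Mean ± s.e.m., 6 rats.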

[4] = test system: Rattus norvegicus; assay: Antihyperalgesic effect in Sprague-Dawley rat model of monosodium iodoacetate-induced osteoarthritis assessed as withdrawal threshold at 3 mg/kg, ip administered 14 days post MIA challenge measured after 30 mins by paw pressure test (reference value: 37.8 +/- 3.3 g); assay type: functional; method in brief: as §1
[5] = test system: Rattus norvegicus; assay: Antiinflammatory activity in Sprague-Dawley rat model of carrageenan-induced paw edema assessed as paw volume at 3 mg/kg, po administered 2 hrs post carrageenan challenge measured after 120 mins by plethysmometry (reference value: 34.5 +/- 4.4 ml); assay type: functional
[6] = test system: Rattus norvegicus; assay: Antihyperalgesic effect in Sprague-Dawley rat model of monosodium iodoacetate-induced osteoarthritis assessed as withdrawal threshold at 10 mg/kg, ip administered 14 days post MIA challenge measured after 120 mins by paw pressure test (reference value: 39.2 +/- 4 g); assay type: functional; method in brief: as §1
[7] = test system: Rattus norvegicus; assay: Antihyperalgesic effect in Sprague-Dawley rat model of monosodium iodoacetate-induced osteoarthritis assessed as withdrawal threshold at 20 mg/kg, ip administered 14 days post MIA challenge measured after 60 mins by paw pressure test (reference value: 36.1 +/- 3.5 g); assay type: functional; method in brief: as §1
[8] = target: T1, Prostaglandin G/H synthase 2 (Mus musculus, UniProt Q05769); assay: Inhibition of COX-2 in mouse J774 cells assessed as reduction in LPS-induced PGE2 level incubated for 24 hrs by radio immunoassay; assay type: cell-based
T1 sequence (Q05769 whole entry): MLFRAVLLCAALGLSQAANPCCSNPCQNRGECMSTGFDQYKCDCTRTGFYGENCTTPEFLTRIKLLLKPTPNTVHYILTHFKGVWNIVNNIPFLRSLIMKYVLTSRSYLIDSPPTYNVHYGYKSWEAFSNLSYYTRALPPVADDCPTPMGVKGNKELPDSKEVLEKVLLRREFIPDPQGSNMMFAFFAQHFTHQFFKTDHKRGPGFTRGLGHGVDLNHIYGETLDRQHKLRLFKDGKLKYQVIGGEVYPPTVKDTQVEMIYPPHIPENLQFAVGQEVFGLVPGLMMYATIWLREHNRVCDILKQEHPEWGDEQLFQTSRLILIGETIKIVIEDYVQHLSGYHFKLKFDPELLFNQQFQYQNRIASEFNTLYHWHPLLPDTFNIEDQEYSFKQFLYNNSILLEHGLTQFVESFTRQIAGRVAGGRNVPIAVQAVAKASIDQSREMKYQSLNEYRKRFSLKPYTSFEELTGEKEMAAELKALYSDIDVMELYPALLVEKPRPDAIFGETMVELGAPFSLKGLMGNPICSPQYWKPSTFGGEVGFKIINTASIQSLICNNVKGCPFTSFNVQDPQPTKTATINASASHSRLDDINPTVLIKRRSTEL
Method in brief: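 Murine J774 macrophages were stimulated for 24 h with E. coli LPS (10 µg/mL) to induce COX-2, with or without compound (0.001–10 µM). Supernatant PGE2 was measured by RIA as % inhibition of production versus control; triplicate wells, mean of three experiments, IC50 from a sigmoidal variable-slope fit.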

[9] = test system: Rattus norvegicus; assay: Antiinflammatory activity in Sprague-Dawley rat model of carrageenan-induced […] at 10 mg/kg, po administered 2 hrs post carrageenan challenge measured after 120 mins by […] (reference value: 34.5 +/- 4.4 ml); assay type: functional
[10] = test system: Mus musculus; assay: Antinociceptive activity in CD1 albino mouse model of acetic acid-induced visceral pain assessed as number of writhes at 3 mg/kg, po pretreated for 60 mins before acetic acid challenge measured after 5 mins (reference value: 32.5 +/- 2.4); assay type: functional
[11] = test system: Rattus norvegicus; assay: Antihyperalgesic activity in Sprague-Dawley rat model of carrageenan-induced inflammatory pain assessed as paw pressure threshold at 20 mg/kg, po administered 2 hrs post carrageenan challenge measured after 60 mins by paw pressure test (reference value: 35.4 +/- 3.6 g)
[12] = test system: Rattus norvegicus; assay: Antihyperalgesic effect in Sprague-Dawley rat model of monosodium iodoacetate-induced osteoarthritis assessed as withdrawal threshold at 10 mg/kg, ip administered 14 days post MIA challenge measured after 90 mins by paw pressure test (reference value: 37.8 +/- 3.1 g); assay type: functional; method in brief: as §1
[13] = test system: Rattus norvegicus; assay: Antihyperalgesic effect in Sprague-Dawley rat model of monosodium iodoacetate-induced osteoarthritis assessed as withdrawal threshold at 20 mg/kg, ip administered 14 days post MIA challenge measured after 120 mins by paw pressure test (reference value: 39.2 +/- 4 g); assay type: functional; method in brief: as §1
[14] = test system: Rattus norvegicus; assay: Antihyperalgesic activity in Sprague-Dawley rat model of carrageenan-induced inflammatory pain assessed as paw pressure threshold at 3 mg/kg, po administered 2 hrs post carrageenan challenge measured after 60 mins by paw pressure test (reference value: 35.4 +/- 3.6 g)
[15] = test system: HaCaT; assay: Antiproliferative activity against human HaCaT cells at 50 uM after 24 hrs by BrdU incorporation assay; assay type: functional, cell-based
Method in brief: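 HaCaT human keratinocytes were grown in high-glucose DMEM with 10% FBS and 2 mM L-glutamine at 37 °C and 5% CO2 to 80% confluency. Cells were treated 24 h with compound at 1, 10 or 50 µM (final DMSO ≤0.1%). Proliferation was read by BrdU incorporation as % of DMSO control; three experiments.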

[16] = test system: Rattus norvegicus; assay: Antihyperalgesic activity in Sprague-Dawley rat model of carrageenan-induced inflammatory pain assessed as paw pressure threshold at 20 mg/kg, po administered 2 hrs post carrageenan challenge measured after 90 mins by paw pressure test (reference value: 37.2 +/- 3.4 g)
[17] = test system: HaCaT; assay: Cytotoxicity against human HaCaT cells at 1 to 50 uM after 24 hrs by LDH release assay; assay type: cell-based
Method in brief: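 HaCaT cells were grown in high-glucose DMEM with 10% FBS to 80% confluency. They were exposed 24 h to compound at 1–50 µM (final DMSO ≤0.1%). LDH release was expressed as a percentage of Triton X-100 lysis (100%); mean of three experiments.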

Cc1c(CCOCCCF)cc(-c2ccc(S(C)(=O)=O)cc2)n1-c1ccc(F)cc1
Activity [1]: Dose-dependent effect
Activity [2]: 45.2 g
Activity [3]: 45.4 g
Activity [4]: 47.9 g
Activity [5]: 36.2 g
Activity [6]: 40.6 g
Activity [7]: 54.5 g
IC50 [8]: 7 nM
Activity [9]: 38.1 g
Activity [10]: 24.6
Activity [11]: 56.3 g
Activity [12]: 44.3 g
Activity [13]: 37.1 g
Activity [14]: 49.2 g
Activity [15]: Active
Activity [16]: 44.9 g
Activity [17]: Non-toxic
